In paper PMC6177216 (Journal of controlled release : official journal of the …, 2018):
Like-named read-outs stand apart in the source and are kept apart here. One block for each compound: values may come before it.

Assays:
[1] = system: MCF-7 human breast cancer cells; assay: MTT cytotoxicity assay in MCF-7 cells; assay type: cell-based; conditions: for inhibition of cell proliferation (in words): MTT
Method in brief: (§1)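 Cells seeded at 5×10³ (MCF-7) or 3×10³ (PC-3) per well and grown 24 h in DMEM with 10% FBS and 1% streptomycin/penicillin. They were then exposed for 48 h to various concentrations of test compound alone or combined with another anticancer agent. Viability was read by MTT. IC50 came from fitting an inhibitory normalised dose-response model with variable slope.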

[2] = system: 4T1.2 mouse breast cancer cells; assay: MTT cytotoxicity assay in 4T1.2 cells; assay type: cell-based
GCS mRNA [3] = assay: GCS mRNA expression by real-time PCR in MCF-7 cells; assay type: cell-based, human; conditions: 48 h; for effect on GCS mRNA expression: various concentrations
[4] = system: PC-3 human prostate cancer cells; assay: MTT cytotoxicity assay in PC-3 cells; assay type: cell-based
Method in brief: as §1

GCS mRNA [5] = assay: GCS mRNA expression by real-time PCR in 4T1.2 cells; assay type: cell-based, mouse; conditions: 48 h; for effect on GCS mRNA expression: various concentrations
[6] = In vitro DOX release by dialysis in DPBS; assay type: physicochemical; conditions: DOX 0.5 mg/mL
Method in brief: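 Dialysis release was run alongside free drug and drug loaded in a pharmacologically inert copolymer micelle as comparators. Cumulative release was followed from 0 to 72 h in triplicate.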

ceramides in MCF-7 cells = assay: Ceramide levels by LC/MS in MCF-7 cells; assay type: cell-based, human; conditions: PPMP 1.7 μM and/or DOX 100 nM, 48 h
Method in brief: (§2)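 Cells seeded at 2×10⁴ (4T1.2) or 6×10⁴ (MCF-7) per well in DMEM with 10% FBS and 1% penicillin-streptomycin for 24 h. Medium was then replaced with 2% FBS medium containing test compound, free or micellar. After 48 h, cells were washed with ice-cold D-PBS and lysed in 0.2% SDS, with an aliquot kept for protein assay. Lipids were resuspended in ACN/IPA/H₂O (1:1:1) and analysed by HPLC-ESI-MS/MS. Peak areas were quantified against C6-ceramide internal standard and normalised to protein.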

[7] = Plasma pharmacokinetics of DOX; assay type: in vivo, tumor-free female CD1 mice; conditions: DOX in plasma; i.v. 5 mg/kg DOX; CD1 mice
ceramides in 4T1.2 cells = assay: Ceramide levels by LC/MS in 4T1.2 cells; assay type: cell-based, mouse; conditions: PPMP 1.7 μM and/or DOX 100 nM, 48 h
Method in brief: as §2

Compound: CCCCCCCCCCCCC/C=C/[C@@H](O)[C@H](CO)NC(=O)CCCCC [C6-ceramide]
- IC50 ([1]; read-out: D502, IC50 of drug 2 in single treatment, MCF-7, 48 h): 6.2 ± 0.2 µM
- IC50 ([2]; read-out: D502, IC50 of drug 2 in single treatment, 4T1.2, 48 h): 2.8 ± 0.2 µM
- increase of GCS mRNA expression level (GCS mRNA [3]; C6-ceramide 2 μM): 6.5 fold
- effect on GCS mRNA expression (GCS mRNA [3]): significant increases
- IC50 ([4]; read-out: D502, IC50 of drug 2 in single treatment, PC-3, 48 h): 1.6 ± 0.1 µM
- effect on GCS mRNA expression (GCS mRNA [5]): similarly observed

- DOX released ([6]; in 2 h): Forty eight
- DOX released ([6]; within 12 h): around 83%
- AUC0−∞ [7]: 9200 ng·h/mL
- CL [7]: 10.87 µL/h
- Cmax [7]: 4410 µg/mL
- T1/2 [7]: 3.35 h
- Vd [7]: 52.49 µL
Compound: COc1cccc2c1C(=O)c1c(O)c3c(c(O)c1C2=O)C[C@@](O)(C(=O)CO)C[C@@H]3O[C@H]1C[C@H](N)[C@H](O)[C@H](C)O1 [DOX, Doxorubicin]
- effect on amount of C16 ceramide (ceramides in MCF-7 cells): significantly induced
- inhibition of cell proliferation (in words) ([1]; MCF-7, 48 h): concentration-dependent inhibition
- increase of GCS mRNA expression level (GCS mRNA [3]; DOX 200 nM): 4.2 fold
- effect on GCS mRNA expression (GCS mRNA [3]): significant increases
- effect on amount of C16 ceramide (ceramides in 4T1.2 cells): significantly induced
- effect on GCS mRNA expression (GCS mRNA [5]): similarly observed

Compound: CC(=O)O[C@H]1C(=O)[C@@]2(C)[C@H]([C@H](OC(=O)c3ccccc3)[C@]3(O)C[C@H](OC(=O)[C@H](O)[C@@H](NC(=O)c4ccccc4)c4ccccc4)C(C)=C1C3(C)C)[C@]1(OC(C)=O)CO[C@@H]1C[C@@H]2O [PTX, paclitaxel]
- IC50 ([1]; Homo sapiens, MCF7, 48 h, read-out: D502, IC50 of drug 2 in single treatment): 7.14 ± 1.87 µg/mL
- IC50 ([2]; Mus musculus, 4T1.2, 48 h, read-out: D502, IC50 of drug 2 in single treatment): 0.108 ± 0.0181 µg/mL
- effect on GCS mRNA expression (GCS mRNA [3]): significant induction
- IC50 ([4]; Homo sapiens, PC-3, 48 h, read-out: D502, IC50 of drug 2 in single treatment): 0.0043 ± 0.0002 µg/mL
- effect on GCS mRNA expression (GCS mRNA [5]): not in 4T1.2 cells

Compound: CCCCCCCCCCCCCCCC(=O)NC(CN1CCOCC1)C(O)c1ccccc1 (centres unmarked) [PPMP, 1-phenyl-2-palmitoylamino-3-morpholino-1-propanol]
- effect on amount of C16 ceramide (ceramides in MCF-7 cells): modest increase
- IC50 ([1]; Homo sapiens, MCF7, 48 h, read-out: D501, IC50 of PPMP in single treatment): 5.7 ± 0.4 µM
- inhibition of cell proliferation (in words) ([1]; MCF-7, 48 h): concentration-dependent inhibition
- cytotoxicity / inhibition of proliferation (in words) ([2]; 4T1.2, 48 h, MTT): inhibited the proliferation
- IC50 ([2]; Mus musculus, 4T1.2, 48 h, read-out: D501, IC50 of PPMP in single treatment): 2.2 ± 0.1 µM
- effect on DOX-induced upregulation of GCS mRNA expression (GCS mRNA [3]; PPMP 1.7 μM, DOX 100 nM): effective in inhibiting
- effect on basal level of GCS mRNA (GCS mRNA [3]; PPMP concentration 1.7 μM): significant decreases
- IC50 ([4]; Homo sapiens, PC-3, 48 h, read-out: D501, IC50 of PPMP in single treatment): 3.4 ± 0.1 µM
- effect on amount of C16 ceramide (ceramides in 4T1.2 cells): modest increase
- effect on DOX-induced upregulation of GCS mRNA expression (GCS mRNA [5]; PPMP 1.7 μM, DOX 100 nM): effective in inhibiting
- effect on basal level of GCS mRNA (GCS mRNA [5]; PPMP concentration 1.7 μM): significant decreases
